# ALR H2O2 inh: inhibitors of human sulfhydryl oxidase ALR; AID 485317; inhibition, % (concentration not given with the values); actives 3.8% (n = 290,000); purified ALR, DTT oxidation, H2O2 HRP-luminol luminescence;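 active means mean replicate inhibition above about 79%, with every replicate also reaching it, limit read from the data; inconclusive means only one of the two criteria met; inactive means mean below limit and not every replicate reaching it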
# Target sequence (P55789 whole entry, looked up): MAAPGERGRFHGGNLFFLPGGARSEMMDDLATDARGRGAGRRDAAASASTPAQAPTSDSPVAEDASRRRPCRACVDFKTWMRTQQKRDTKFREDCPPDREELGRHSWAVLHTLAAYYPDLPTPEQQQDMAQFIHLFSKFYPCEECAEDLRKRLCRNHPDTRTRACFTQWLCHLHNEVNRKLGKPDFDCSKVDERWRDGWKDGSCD
# HCV core dimer: HCV core protein dimerization inhibition; TR-FRET GST/Flag-core106 dimerization, 1536-well; inhibition, % at 5 µM; actives 0.33% (n = 300,000); AID 1899;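 active means inhibition above the mean of all tested compounds plus 3 SD, set per screening campaign, cut at about 45% in these data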
#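 System: GST/Flag-tagged HCV core106 proteins. Incubation: compound-protein-antibody incubation 4 h at 22.5 °C. Technique: HTRF with 340 nm excitation, 617/671 nm emission. Medium: KF-containing HEPES buffer, pH 7.45, DTT, CHAPS, BSA. Read-out: inhibition (%) from 671 over 617 nm ratio. Also added: Eu(K)-anti-GST 90 ng/mL plus XL665-anti-Flag 1 µg/mL.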
# NS3 helicase inh: inhibitors of Hepatitis C virus NS3 helicase; NS3 helicase DNA unwinding, Cy5 molecular beacon fluorescence; inhibition, % at 10.9 µM; actives 0.56% (n = 290,000); AID 1800;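 active means inhibition above the mean of all tested compounds plus 3 SD, set per campaign, cut at about 35% in these data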;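 further: 0% = DMSO wells and 100% = thioflavine S control wells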
#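 Test system: hepatitis C virus NS3 helicase domain fragment enzyme. Also added: annealed dual-labelled DNA beacon duplex, ATP-started. Timing: 60 min unwinding reaction at 25 °C after ATP addition. Technique: Cy5 fluorescence. Measure: % inhibition of unwinding.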
# M18AAP inhibitor: blocks P. falciparum M18 aspartyl aminopeptidase; recombinant PfM18AAP, H-Glu-NHMec fluorogenic cleavage; inhibition, % at 7.35 µM; actives 1.2% (n = 290,000); AID 1822;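 active means inhibition above the campaign mean inhibition over all tested compounds plus 3 SD, cut at about 28% in these data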;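 further: 0% = plate median of test compound wells and 100% = 2 mM ZnCl2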
# ZTA DNA inh: ZTA (EBV) inhibition in EBNA-1 counter-screen; actives 0.15% (n = 320,000); inhibition, % at 11 µM; P03206; ZTA-DNA binding, fluorescence polarization; AID 2234; in the data active means inhibition above about 33%
# Target sequence (P03206 whole entry, looked up): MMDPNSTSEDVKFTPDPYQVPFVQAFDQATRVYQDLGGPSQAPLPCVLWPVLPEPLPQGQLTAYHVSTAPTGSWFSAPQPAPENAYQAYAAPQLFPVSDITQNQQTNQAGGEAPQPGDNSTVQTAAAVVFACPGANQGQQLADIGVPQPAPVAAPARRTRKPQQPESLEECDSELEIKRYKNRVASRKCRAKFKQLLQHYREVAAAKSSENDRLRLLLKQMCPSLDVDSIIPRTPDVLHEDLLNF
# EBNA-1 inh: blocks EBNA-1 binding to DNA. EBNA-1 DNA binding, fluorescence polarization. inhibition, % at 14.8 µM. actives 0.34% (n = 300,000). AID 1950; in the data active means inhibition above about 28%
# Starred values were filed as active, the others as inactive; ? = inconclusive; · = no result given. The list is not random: actives were taken first. Their share in the collection is about 5.2%.
SMILES,ALR H2O2 inh,HCV core dimer,NS3 helicase inh,M18AAP inhibitor,ZTA DNA inh,EBNA-1 inh
N#CC1=C(N)NC(SCc2ccc(Br)cc2)=C(C#N)C12CCCCC2,-19.7,-5.8,9.8,15.4,-8.2,-7.6
COc1ccc([C@H]2CC(=O)C=C(c3cc(C=O)ccc3OC)C2)cc1,7.5,·,·,·,2.8,·
COc1cccc(-n2sc3c(c2=S)-c2cc(OC)ccc2NC3(C)C)c1,1.0,-12.6,2.6,9.7,0.9,3.9
COc1cc(N)c(Cl)cc1C(=O)OCC(=O)NCC1CCCCC1,-1.6,·,·,·,·,·
COc1cccc(N2CCN(C(=O)c3ccc(CS(=O)Cc4ccc(Cl)cc4)o3)CC2)c1 (stereo not drawn),-4.0,-1.2,-8.5,-0.4,-13.7,-17.1
Cc1cc(-c2n[nH]c(=S)o2)c(C)n1-c1ccccc1,95.0*,-0.4,19.6,7.4,6.7,15.6
COC(=O)c1ccc(C(=O)O)nc1,2.9,1.0,-4.7,-1.5,-27.4,-0.8
C=C1CCc2c([nH]c3ccc(OCC(C)C)cc23)C1=O,-24.2,·,1.2,3.9,·,·
CCOc1ccccc1N1CC(C(=O)N(C)Cc2cccnc2)CC1=O (stereo not drawn),-2.3,-4.7,1.2,-0.1,-4.9,-7.3
O=C(CC1CCCC1)Nc1ccc(Br)cc1,-3.2,0.9,-2.8,-0.3,2.2,-1.3
O=Cc1ccc(C(=O)OCC(=O)NCc2ccco2)cc1,4.4,·,·,·,·,·
CC(C)(C)NC(=O)Nc1nnc(SCC(=O)NC2CCCCC2)s1,·,4.0,·,·,0.1,-3.9
Cc1cc(C(=O)N2CCCC(N3CCN(c4cccc(Cl)c4)CC3)C2)no1 (stereo not drawn),80.5*,-17.0,-0.7,4.2,-13.4,-0.7
CSCC[C@H](NC(=O)N1CCn2c1nc1ccccc12)C(=O)NCc1ccc(F)cc1,-21.1,-14.3,23.7,1.1,-4.7,-12.3
CCN(CC)c1ccc(NC(=O)CN2CCN(c3ccc(F)cc3)CC2)cc1,78.9*,-7.8,-8.0,-5.9,-5.5,-0.4
C(=N\Nc1nc(-c2ccccc2)cs1)/c1ccncc1,14.5,-2.5,-2.9,10.9,4.6,3.5
CC(C)(C)OC(=O)N[C@H](C(=O)OC(C)(C)C)c1ccc2ccccc2c1,0.0,·,·,·,7.1,·
CCCn1c(CN2CCN(C(=O)OCC)CC2)nc2cc(NC(=O)CC)ccc21,·,8.8,-0.5,-6.6,7.5,10.3
CC(C)(C)NC(=O)/C(=C/c1ccco1)c1ccccc1,89.7*,0.8,15.1,-14.4,2.2,7.7
Cc1ccc(S(=O)(=O)N2CCCC2)cc1C(=O)NCCN1CCOCC1,-12.0,-0.5,11.0,5.8,-9.3,-1.1
O=C(CSc1nc(=O)n(CCCN2CCOCC2)c2c1CCCC2)Nc1cccc(Cl)c1,98.6*,1.6,·,·,5.8,-0.1
CCCc1cc(=O)oc2c(C)c(OCC(=O)NC3CCN(Cc4ccccc4)CC3)ccc12,1.0,-12.9,-2.7,-0.1,-11.1,-0.8
O=C(CSc1nc2ccccc2[nH]1)Nc1nc(-c2cccc(Br)c2)cs1,33.6,5.8,-19.7,-2.5,18.8,-0.6
O=C(Nc1ccc2c(c1)CCC2)c1ccccc1,93.2*,-6.3,-10.3,-0.3,10.6,7.0
CN(C)c1ccc(/C=N/NC(=O)c2cccc(N3CCCC3=O)c2)cc1,87.5*,-10.4,-17.3,-3.6,9.4,11.0
SMILES,ALR H2O2 inh,HCV core dimer,NS3 helicase inh,M18AAP inhibitor,ZTA DNA inh,EBNA-1 inh
CCc1cc2cc(C(=O)Nc3ccc(C)cc3)sc2s1,·,51.9*,15.4,8.6,4.8,2.8
O=C(CSc1nc(=O)n(CCCN2CCOCC2)c2c1CCCC2)Nc1ccc(F)c(F)c1,10.0,-1.1,·,·,7.6,-2.7
O=C1NC(=O)C2C1C(c1cccs1)NN2Cc1ccccc1 (stereo not drawn),97.9*,-0.3,-18.6,5.7,7.4,0.6
C[n+]1ccc(/C=C/c2c[nH]c3ccc(F)cc23)cc1,31.2,·,-7.8,9.4,·,·
COc1cccc(C(=O)NC(=S)Nc2ccc(Cl)cc2C(=O)O)c1,97.4*,3.9,9.9,0.1,13.8,11.6
COc1ccc(OCC(O)CN2CCN(c3ccc(OC)cc3)CC2)cc1 (stereo not drawn),98.8*,-16.7,19.1,0.2,-15.2,0.5
CN(C)c1ccc(/C=N/NS(=O)(=O)c2ccc(Br)cc2)cc1,89.6*,-3.2,-12.0,4.3,-1.5,-2.7
COc1cc(NC(=O)c2ccc3c(c2)OCCO3)ccc1NC(=O)c1ccccc1Cl,·,6.9,-13.8,-2.9,5.2,13.2
O=C1c2ccccc2C(=O)N1c1cccc(-c2csc(Nc3ccc4c(c3)OCO4)n2)c1,-1.7,49.1*,24.3,18.4,-11.5,2.8
COc1ccc(/C=N/Nc2ccc(C(=O)O)cc2)cc1Br,98.6*,-21.7,-10.1,4.7,-15.6,2.8
CCN(CC)S(=O)(=O)c1ccc(N/N=C/c2ccc(O)cc2O)nc1,·,-9.8,-6.9,36.5*,2.0,-0.1
COCCNc1ncnc2c1[nH]c1ccccc12,0.8,-5.5,6.5,-2.9,-3.2,7.5
CCOC(=O)c1ccc(S(=O)(=O)Nc2cc(C(=O)O)ccc2Cl)cc1,98.9*,3.3,6.7,3.2,0.0,-3.4
COc1ccc(N/N=C(/C#N)S(=O)(=O)C(C)(C)C)cc1,97.8*,-6.8,-5.3,0.6,17.5,-5.1
COc1ccc(N2CCN(CC(O)COc3ccc(C)c(C)c3)CC2)cc1 (stereo not drawn),97.5*,-0.5,-31.0,1.4,0.8,4.1
Cc1[nH]c(C)c(C(=O)/C=C/c2ccc([N+](=O)[O-])cc2)c1C,50.8,37.6,-7.3,10.2,-8.3,-16.2
COc1ccccc1NC(=O)CSC1=NC(=O)C(Cc2ccccc2)C(=O)N1 (stereo not drawn),98.8*,5.2,0.4,-8.9,6.3,5.7
O=C(Nc1nc2ccccc2s1)C1CCCO1 (stereo not drawn),1.9,-5.8,1.1,1.2,-13.3,-10.7
CCN(CC)c1ccc(NC(=O)COC(=O)CCC(=O)c2cccs2)cc1,99.1*,·,·,·,4.7,·
CN1CCN(c2ccc(Nc3ccnc4cc(Cl)ccc34)cc2)CC1,92.3*,-6.3,23.9,1.7,-22.1,-11.3
C=CC[C@@H](CC(=O)NCCO)C(=O)N[C@@H](COC(=O)[C@@H](CC=C)CC(=O)OC(C)(C)C)Cc1c[nH]c2ccccc12,-3.0,·,·,·,·,·
CCCn1c(C(C)C)n[nH]c1=S,2.7,-0.5,-4.2,3.3,8.6,-11.3
CCN(CC)C(=O)Oc1ccc2oc(=O)cc(-c3cc4cccc(OC)c4o3)c2c1,-0.4,12.3,-14.9,2.4,0.2,-6.0
CCN(CC)c1ccc(CN(C(=O)c2ccco2)C2CCS(=O)(=O)C2)cc1 (stereo not drawn),98.9*,4.3,4.8,27.9,9.5,2.8
O=C(CCNS(=O)(=O)c1ccccc1C(F)(F)F)N1CCN(c2ccccc2O)CC1,98.6*,-1.9,·,·,10.4,2.9
CCCCOc1ccc(CSC(=N)N)cc1Cl,98.7*,-4.7,-62.6,3.0,5.4,-10.4

# Assay outcomes as filed in PubChem.
